# Only some compounds are listed: those with a hit (about 2.1% of all), similar ones and a draw of the others.
# Apaf1 inhib: blocks human Apaf-1 apoptosome activity; inhibition, % at 20 µM; AID 489030; O14727; 330,000 tested, 0.71% active; reconstituted apoptosome caspase-3 activity, DEVD-Rh110 fluorescence; active = inhibition of at least 40% at 20 µM;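 note: plate controls were DMSO wells for no effect and DEVD-CHO caspase inhibitor wells for full effect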
#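 System – cell-free apoptosome with Apaf-1, procaspase-3 and caspase-9 · Buffer or medium – pH 7.5 Hepes buffer with CHAPS, BSA, DTT · Also added – cytochrome c with DEVD-Rh110 · Times – 30 min compound preincubation, 50 min activation, room temperature · Technique – Rh110 fluorescence intensity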
# PP1 inh: blocks human PP1-alpha phosphatase, a PP5 counter-screen | P62136 | purified PP1alpha, OMFP fluorescence | inhibition, % at 6.7 µM | 320,000 tested, 0.9% active | AID 2235;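 active = inhibition above the mean inhibition of all tested compounds plus 3 SD, computed separately for each screening campaign, cut at about 15% in these data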
# GSTO1 counter: blocks human GSTO1 in RBBP9 counter-screen; P78417; recombinant GSTO1, activity-based probe fluorescence polarization; inhibition, % at 5.96 µM; 300,000 tested, 1.1% active;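 active = inhibition above the campaign mean inhibition plus 3 SD, cut at about 35% in these data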;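 note: 0% = GSTO1-1 with DMSO and 100% = wells lacking GSTO1-1 enzyme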
# Target sequence (P78417 whole entry, looked up): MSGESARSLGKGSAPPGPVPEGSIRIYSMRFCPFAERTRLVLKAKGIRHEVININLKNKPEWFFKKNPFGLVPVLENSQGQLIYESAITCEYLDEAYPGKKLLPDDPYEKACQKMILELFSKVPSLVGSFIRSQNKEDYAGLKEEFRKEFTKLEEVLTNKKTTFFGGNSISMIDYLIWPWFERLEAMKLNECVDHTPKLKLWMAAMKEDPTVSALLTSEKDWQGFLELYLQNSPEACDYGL
# PP5 primary: inhibitors of human protein phosphatase 5 (PP5); P53041; purified PP5c, OMFP substrate fluorescence; inhibition, % at 6.7 µM; 320,000 tested, 0.18% active; AID 1987;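 active = inhibition above the campaign's mean inhibition across all tested compounds plus 3 SD, cut at about 9.5% in these data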;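 note: 0% = DMSO only and 100% = 100 µM cantharidin control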
# Target sequence (P53041 whole entry, looked up): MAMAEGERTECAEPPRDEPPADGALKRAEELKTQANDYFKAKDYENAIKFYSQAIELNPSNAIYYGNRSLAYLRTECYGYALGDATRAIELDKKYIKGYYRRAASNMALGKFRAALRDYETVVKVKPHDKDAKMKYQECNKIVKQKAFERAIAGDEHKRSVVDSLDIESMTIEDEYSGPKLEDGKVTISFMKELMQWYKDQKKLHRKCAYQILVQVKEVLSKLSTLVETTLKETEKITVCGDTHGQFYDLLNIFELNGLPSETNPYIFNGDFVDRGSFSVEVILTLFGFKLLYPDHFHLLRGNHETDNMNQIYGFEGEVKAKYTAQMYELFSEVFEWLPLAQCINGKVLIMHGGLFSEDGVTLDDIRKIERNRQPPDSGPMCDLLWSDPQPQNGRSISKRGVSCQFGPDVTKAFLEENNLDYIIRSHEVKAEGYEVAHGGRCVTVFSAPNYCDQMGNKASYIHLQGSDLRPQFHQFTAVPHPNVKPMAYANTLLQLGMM
# TDP2 absorb: blocks human TDP2 phosphodiesterase activity; O95551; recombinant TDP2, T5PNP hydrolysis, p-nitrophenol absorbance 415 nm; inhibition, % at 12.8 µM; 370,000 tested, 0.34% active; AID 720702;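 active = inhibition above the mean of all tested compounds plus 3 SD, set per campaign, cut at about 25% in these data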;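 note: 0% = DMSO with enzyme and 100% = buffer with substrate but no TDP2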
#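 Test system: Human TDP2 enzyme | Reagent: 5 mM T5PNP | Compound dosing: 12.8 µM single point, 1% DMSO | Incubation: Enzyme reaction with compound for 2 h at 37 °C | Technique: p-Nitrophenol epi absorbance | Read-out: % inhibition relative to enzyme-containing and enzyme-free wells | Benchmarks: High control without enzyme, low control DMSO plus TDP2 | Replicates: Singlicate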
# PP1 inh confirm: human PP1 phosphatase inhibition, confirmation | shares compounds with PP1 inh | purified PP1alpha, OMFP substrate fluorescence | inhibition, % at 6.7 µM | 1,900 tested, 52% active | AID 2358;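 active = mean PP1 inhibition above a set limit taken from the earlier primary screen, cut at about 15% in these data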
# PP5 inh counter: PP5 phosphatase inhibition, counter-screen for PP1 inhibitors; shares compounds with PP1 inh; purified PP5c, OMFP fluorescence; inhibition, % at 6.7 µM; 1,900 tested, 4% active;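 active = mean PP5 inhibition over triplicate wells above about 9.5% taken from the earlier PP1 screen, limit read from the data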
# * marks the source's active call; other numbers are inactive results; . = no result given.
SMILES,Apaf1 inhib,PP1 inh,GSTO1 counter,PP5 primary,TDP2 absorb,PP1 inh confirm,PP5 inh counter
c1cc2ccc3ccc(-n4cnnn4)c4ccc(c1)c2c34,8.0,19.6*,-1.7,0.5,-1.2,23.3*,-0.9
CSC(=Nc1ccccc1)N=C(SCc1ccccc1)N(C)C,.,.,.,.,-2.8,.,.
CC(=O)Nc1c(-c2ccc(C(F)(F)F)cc2)nc2ncccn12,.,.,.,.,-5.7,.,.
Oc1cccc(/C=N/N2CCCCC2)c1O,7.7,-2.0,26.7,1.9,4.5,.,.
COc1ccc(-c2ncncc2-c2csc(C)n2)c(O)c1OC,3.9,10.5,-5.3,-3.0,0.8,.,.
CC(C)(C)c1nnc(N/N=C/c2cc(Br)ccc2O)n(N)c1=O,.,11.4,-31.4,2.5,2.1,.,.
O=C(CN1C(=O)S/C(=C\c2ccc(Cl)cc2)C1=O)NNC(=O)c1ccccc1O,.,18.5*,22.8,-0.1,-3.9,12.4,-5.6
CCc1ccccc1NC(=O)C1CCC(=O)N(c2ccc(OC)cc2)C1c1ccc(OC)cc1 (centres undefined),.,.,.,.,-0.7,.,.
Cc1ccc(C)c(NC(=O)CSc2nc3nc(-c4cccs4)cc(C(F)(F)F)c3c(=O)[nH]2)c1,12.3,23.0*,-96.2,3.0,4.1,14.3,-0.7
CCOC(=O)CNC(=O)N1C[C@H]2CON(C)[C@H]2C[C@H]1c1ccccc1Br,.,.,.,.,9.6,.,.
COC[C@@H]1CCCN1c1cccc2c1S(=O)(=O)N(C1CC1)CCCO2,.,.,.,.,6.9,.,.
c1ccc(CCNc2nc(-c3ccccn3)cs2)cc1,-2.0,35.0*,10.7,4.2,12.9,44.1*,5.1
COC(=O)[C@]12C[C@H](CC(=O)NCc3cccc4ccccc34)C(=O)N(CCC3=CCCCC3)C1=C[C@H](COCc1ccccc1)O[C@@H]2C,.,.,.,.,10.5,.,.
Cc1onc(-c2ccccc2)c1C(=O)NNC(=S)NC(=O)/C=C/c1cccs1,-8.1,18.7*,2.5,1.3,-3.6,9.2,0.0
C=CCn1c(SCC(=O)Nc2ccccc2OC)nnc1-c1ccco1,5.6,.,.,.,8.2,.,.
O=C(N/N=C/c1ccccn1)c1cc(-c2ccc3ccccc3c2)n[nH]1,14.7,27.6*,-45.9,4.0,0.1,62.4*,5.6
COc1ccc(C2C(C(C)=O)=C(O)C(=O)N2c2ccc(Br)cc2)cc1 (centres undefined),6.6,18.1*,1.1,2.8,12.0,16.8*,-3.0
CCOC(=O)c1cnc(-n2nc(C)cc2C)nc1NC(C)c1ccccc1 (centres undefined),23.1,39.1*,-3.0,1.6,10.2,53.3*,5.5
CCOc1cc(CCNC(=O)c2cc(-c3ccccc3)c(N3CCOCC3)s2)ccc1OC,.,.,.,.,-12.5,.,.
CCOc1cc(/C=N\NC(=O)c2ccc(C)nc2)ccc1OC(=O)c1ccc(F)cc1,8.9,-1.6,7.9,2.8,-4.7,.,.
CCCCSc1nc(C)cc(SCC(=O)N/N=C/c2cccc(OC)c2O)n1,14.6,20.8*,6.6,3.2,-12.8,11.9,1.4
CC1=C(C#N)C2(O)C(=O)c3ccccc3C2(O)N1 (centres undefined),-10.6,-0.5,2.5,2.1,-11.7,.,.
CN(CC(=O)Nc1ccccc1C(F)(F)F)CC(=O)N1CCCCCC1,12.7,0.2,.,2.8,1.1,.,.
O=C(O)[C@@H](c1ccccc1)N1Cc2ccccc2C1=O,-0.9,24.1*,7.7,2.5,3.4,35.2*,-5.2
COc1ccc(S(=O)(=O)Nc2ccc(F)c(F)c2)cc1C(=O)N1CCOCC1,-2.2,22.4*,-1.3,-3.8,-13.5,-2.6,-4.8
SMILES,Apaf1 inhib,PP1 inh,GSTO1 counter,PP5 primary,TDP2 absorb,PP1 inh confirm,PP5 inh counter
Cc1ccc2c(c1)N(CCCC(=O)N(C)Cc1ccccc1Cl)C(=O)CO2,.,.,.,.,4.0,.,.
Cc1ccc(C2C(C(=O)c3ccco3)=C(O)C(=O)N2c2nnc(C)s2)cc1 (centres undefined),-5.9,6.8,-2.2,0.9,-0.5,.,.
COc1cc(NS(=O)(=O)c2ccc(Nc3nc(-c4ccccn4)cs3)cc2)nc(OC)n1,9.5,63.1*,16.2,7.1,1.1,70.9*,0.9
CCC(=O)N1N=C(c2c(-c3ccccc3)c3cc(Cl)ccc3[nH]c2=O)CC1c1ccco1 (centres undefined),24.3,27.1*,0.8,-0.6,-24.1,10.1,-1.2
O=C(Nc1nnc(-c2ccc3c(c2)CCCC3)o1)c1ccc(Cl)cc1Cl,4.7,31.9*,-49.2,1.4,-10.9,26.2*,-4.1
CCOC(=O)c1ccccc1NC(=O)c1ccccc1SC,1.5,1.4,7.1,2.3,-5.1,.,.
COC(=O)C1CN(Cc2ccc(Cl)cc2)CCS(=O)(=O)N1Cc1cn(Cc2ccc(OC)cc2)nn1 (centres undefined),.,.,.,.,-13.8,.,.
Cc1ccc(NC(=O)NCC2CCN(Cc3cccc(Cl)c3)CC2)c(Cl)c1,-1.1,26.8*,8.8,2.0,-3.0,-6.5,-3.2
CC1(OC(=O)c2cccs2)C(=O)C=C2C=C(c3ccc(C#N)cc3)OC=C2C1=O (centres undefined),21.6,21.4*,33.4,3.2,.,9.8,-0.8
COc1ccc(-c2n(CC(=O)OC3CC(C)CCC3C(C)C)c3ccccc3[n+]2C)cc1 (centres undefined),.,.,.,.,-8.2,.,.
O=C1CCc2cc(S(=O)(=O)N3CCN(C(=O)c4ccco4)CC3)ccc2N1,-8.9,71.4*,-6.0,5.1,10.0,-2.5,-4.0
CC(C)Cn1c(=O)cc(N2CCN(c3cccc(C(F)(F)F)c3)CC2)[nH]c1=O,.,.,.,.,0.5,.,.
O=C(OCc1cn(Cc2ccccc2Cl)nn1)N1CCOCC1,.,.,.,.,-0.4,.,.
CCOc1cccc(C2C(C(=O)c3ccc(C)o3)=C(O)C(=O)N2c2nccs2)c1 (centres undefined),11.6,21.8*,-6.2,-0.7,-5.1,10.9,0.5
O=C(Nc1nc(-c2ccccn2)cs1)c1ccc(-c2ccccc2F)o1,16.3,19.5*,.,3.2,-18.6,30.5*,12.2*
Cc1ccccc1NC(=O)COC(=O)/C=C/c1cn(-c2ccccc2)nc1-c1cccnc1,5.6,31.6*,-5.2,1.6,9.9,31.7*,-4.4
CCOc1ccc(C2NC(=O)Cc3cc(OC)c(OC)cc32)cc1 (centres undefined),4.9,23.7*,5.2,-0.6,2.8,-2.4,0.9
CN(C)c1cccc2c(S(=O)(=O)NC(=O)[C@H]3O[C@@H](n4ccc(=O)[nH]c4=O)[C@H](O)[C@@H]3O)cccc12,.,.,.,.,-0.3,.,.
C#CCNC(=O)C1=C[C@@H](c2csc3ccccc23)C[C@@H](OCc2ccc(CO)cc2)O1,10.1,72.8*,4.2,5.0,2.0,1.6,0.6
O=C(C1=C(O)C(=O)N(c2nc3ccc(Cl)cc3s2)C1c1ccco1)c1ccco1 (centres undefined),21.2,18.7*,.,0.4,2.2,25.2*,-2.0

# Source: PubChem
